Results gathered from unrelated publications.
Observed: cell growth or viability

| SMILES | cell line | assay | conditions | endpoint | value |
| --- | --- | --- | --- | --- | --- |
| CCC1=C[C@@H]2CN(C1)Cc1c([nH]c3ccccc13)[C@@](C(=O)OC)(c1cc3c(cc1OC)N(C)[C@H]1[C@@](O)(C(=O)OC)[C@H](OC(C)=O)[C@]4(CC)C=CCN5CC[C@]31[C@@H]54)C2 | LLC-PK1 |  | 72 h | IC80 | 11 nM |
| CCc1ccc(/C=N/n2c(C)nc3ccc(C)cc3c2=O)s1 | LoVo | LDH | 200 µg/mL, 24 h | viability | 89.5% |
| COc1cc(-c2ccc(-c3ccc(C(=N)N)nc3)s2)cc(OC)c1OC | TK-10 |  |  | GI50 | 3190 nM |
| COc1cc(NCC(=O)Nn2c(C)nc3ccc(Cl)cc3c2=O)cc(OC)c1OC | LoVo | LDH | 200 µg/mL, 24 h | viability | 59.5% |
| CC(C)c1cc(C(=O)N2Cc3ccccc3C2)c(O)c2c1CCC2=O | UMUC3 | ATP luminescence | 72 h | IC50 | > 100000 nM |
| CCN(CC)CCNC(=O)c1c(C)[nH]c(/C=C2\C(=O)Nc3ccc(F)cc32)c1C | HT-29 |  | 30 µM | inhibition | 59.5% |
| COc1cc(/C=N/n2c(C)nc3ccc(Br)cc3c2=O)ccc1OCc1ccc(Cl)cc1 | LoVo | LDH | 200 µg/mL, 24 h | viability | 80% |
| CC(C)c1cc(C(=O)N2Cc3ccccc3C2)c(O)c2c1C(=O)CC2 | UMUC3 | ATP luminescence | 72 h | IC50 | 55600 nM |
| COc1ccc(-c2nc(NN=C3C(=O)Nc4ccc(Cl)cc43)c3ccccc3n2)cc1OC | HT-29 |  | 30 µM | inhibition | 5.3% |
| C=CC(=O)Nc1cc(-n2c(=O)ccc3cnc4ccc(-c5ccc(NS(C)(=O)=O)cc5)cc4c32)ccc1C | U2932 |  | 48 h | GI50 | 2150 nM |
| COc1cc(Nc2nccc(-c3cnn4nc(OC)ccc34)n2)cc(C(F)(F)F)c1 | LoVo | ATP luminescence |  | IC50 | 160 nM |
| COc1ccc2c(c1)C(=NNc1ncnc3cc(OC)c(OC)cc13)C(=O)N2 | HT-29 |  | 10 µM | inhibition | 20.9% |
| Cc1c(-c2cccc(C(F)(F)F)c2)sc2[nH]c(=O)n([C@H](C)c3cccc4ccccc34)c(=O)c12 | NCI-H1650 | fluorescence | 10 µM | inhibition | > 80% |
| COc1ccc(-c2ccc(-c3ccc(C(=N)N)nc3)s2)cc1Cl | TK-10 |  |  | GI50 | 1900 nM |
| C/C=C/C[C@H](C)[C@@H](OC)[C@@H](C)[C@H](O)C[C@H]1OC(=O)C=C[C@H]1CC | A2780 | MTT | 48 h | GI50 | 41 nM |
| COc1cc([C@@H]2c3cc4c(cc3[C@@H](O[C@@H]3O[C@@H]5CO[C@@H](C)O[C@H]5[C@H](O)[C@H]3O)[C@H]3COC(=O)[C@H]23)OCO4)cc(OC)c1O | Caco-2 | MTS | 72 h | IC50 | 14000 nM |
| C=CC(=O)N1CCC[C@@H](n2nc(-c3ccc(Oc4ccccc4)cc3)c3c(N)ncnc32)C1 | U2932 |  | 48 h | GI50 | 5000 nM |
| Cc1cc(C)n(C(=S)[S][Au][PH](CCCCCC[PH]([Au][S]C(=S)n2nc(C)cc2C)(c2ccccc2)c2ccccc2)(c2ccccc2)c2ccccc2)n1 | TK-10 |  |  | GI50 | 1210 nM |
